PubChem BioAssay
Inconclusive results are not listed. Activity calls are given as the source filed them.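 Rule for the calls, unless noted: active = inhibition over a set limit, the all-compound mean plus 3 SD, in both replicate runs; inconclusive = over that limit in just one replicate run; inactive = at or under that limit in both runs.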

Assays:
[1] = OD615 S. cerevisiae growth inhibition, permissive medium, pilot counter-assay, permissive growth control for S. cerevisiae lifespan shortening project (AID 705;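 active = growth inhibition above 25% in both replicates, a cutoff set 3 SD above the mean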); details: OD615, 24 h, at 10 µM, stronger effect = higher value
How it was run: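 System: Engineered DeaD yeast | Buffer or medium: SC raffinose/galactose permissive medium | Doses: 10 µM single dose, 0.25% DMSO | Times: 24 h exposure, 30 °C | Measured by: OD615 turbidity read | Read-out: Yeast growth inhibition indicated by reduced 24 h OD615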

[2] = Restrictive medium S. cerevisiae growth inhibition, OD615, pilot screen of yeast lifespan reduction project, restrictive growth control (AID 706;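 active = growth inhibition above a set limit, 3 SD over mean compound inhibition, in both replicates, cut at about 43% in these data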;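 note: modified DeaD lifespan yeast strain shifted to restrictive glucose medium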); details: OD615, 48 h, at 10 µM, stronger effect = higher value
How it was run: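 Assay system: engineered S. cerevisiae DeaD strain; Buffer or medium: CSMM-D glucose medium; Dosing: 10 µM compound, 0.25% DMSO; Times: cell pre-growth 4 h, compound exposure 48 h, 30 °C; Detection: absorbance (optical density) measured at 615 nm.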

[3] = viability gain of MRP-1-high H69AR cells under doxorubicin, pilot screen, MRP-1 activator project, CellTiter-Glo, duplicate (AID 807;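 active = viability increase at or above a cutoff of the median across tested compounds plus 3 SD, cut at about 8.5% in these data, passing the limit was not always enough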;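 note: compound pretreatment 18-22 h then 72 h combined with doxorubicin; 0% = doxorubicin alone and 100% = vehicle without doxorubicin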); details: H69AR viability with doxorubicin, CellTiter-Glo luminescence; at 10 µM; stronger effect = higher value
[4] = growth suppression of beta-catenin knockout HCT116, pilot screen, human colon tumor cells (AID 823;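 active = cell viability at or below a set limit in both duplicate runs, the limit being the all-compound median minus 4 SD, cut at about 23% in these data, passing the limit was not always enough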;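 note: 0% = wells killed by 20 µM Hyamine and 100% = untreated DMSO cell wells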); details: CellTiter-Glo, 60 h, at 10 µM, stronger effect = lower value
[5] = inhibitors of the yeast RAM network, pilot screen, dse1pr::URA3 reporter, 5-FOA selection (AID 869);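 note: 0% = DMSO wells with no growth and 100% = 10 µM 1-NA-PP1 with full growth; RAM network block rescues cells from 5-FOA so hits raise OD615 growth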; details: S. cerevisiae dse1pr::URA3 5-FOA growth, OD615, 2 d; at 10 µM; stronger effect = higher value; strain carries analog-sensitive mutant Cbk1 kinase
[6] = growth suppression of PTEN-deleted HCT116, pilot screen, cell-based, HCT116 clonal line, CellTiter-Glo (AID 824;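 active = viability at or below 27.92% in each of two runs, the all-compound median minus 4 SD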;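 note: 0% = 20 µM Hyamine control and 100% = vehicle cell control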); details: 60 h, at 10 µM, stronger effect = lower value

COc1cc2[nH]c(=O)n(Cc3ccc(C(=O)NCC4CCCO4)cc3)c(=O)c2cc1OC (stereo unspecified)
inactive: growth inhibition [1] -14.9% | growth inhibition [2] -17.9% | viability increase [3] -3.55% | viability [4] 90.2% | inhibition [5] 3.56%

C=C(C)Cn1c(SCC(=O)O)nnc1-c1ccc(C(C)(C)C)cc1
inactive: growth inhibition [1] -15.7% | growth inhibition [2] -4.97% | viability increase [3] 0.28% | viability [6] 101% | inhibition [5] 1%

CCCCSc1nc2c(c(=O)[nH]c(=O)n2C)n1CCc1ccccc1
inactive: growth inhibition [1] -16.6% | growth inhibition [2] -9.86% | viability increase [3] -3.38% | viability [4] 84.1% | viability [6] 85.9% | inhibition [5] 2.35%
